From PMC5372383 (Nature, 2017)

Legend:
[1] = biological target: ENL YEATS mutants (alanine mutation of the “R-Kac”-binding residues), ITC; assay: ITC
MOLM-13 cells = assay: JQ1 proliferation / viability; assay type: cell-based, human; settings: MOLM-13, sgRNA depletion; proliferation normalized to DMSO, n = 5
Procedure, shortened: (§1)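 MLL-rearranged leukaemia lines were grown in RPMI with 10% FBS, 2 mM L-glutamine, penicillin/streptomycin and plasmocin. Cells were transduced with sgRNAs (MOLM-13) or shNT/shENL shRNAs (panel) by spin infection (1500 rcf, 35°C, 90 min), then selected or sorted 48 h post infection. They were exposed to JQ1 or DMSO, and viability was read by CellTiter-Glo luminescence. MOLM-13 proliferation was normalised to DMSO.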

leukaemia cell lines = assay type: cell-based, human; settings: shENL vs shNT, MLL-rearranged leukaemia cells, n = 3
Procedure, shortened: as §1

U2OS cells = assay: JQ1 proliferation in U2OS cells; assay type: cell-based, human; settings: GFP, AF9 or ENL sgRNAs, n = 5
Procedure, shortened: (§2)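 HeLa and U2OS cells were kept in DMEM with 10% FBS, 2 mM L-glutamine, penicillin/streptomycin and plasmocin. They were transduced with GFP, AF9 or ENL sgRNAs by spin infection at 1500 rcf, 35°C for 90 min, then selected or sorted 48 h after infection. Cells were treated with JQ1, and viability was measured by CellTiter-Glo luminescence.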

HeLa cells = assay: JQ1 proliferation in HeLa cells; assay type: cell-based, human; settings: GFP, AF9 or ENL sgRNAs, n = 5
Procedure, shortened: as §2

iCas9-MOLM-13 cells = assay: RNA-seq of JQ1-treated iCas9-MOLM-13 cells; assay type: cell-based, human; settings: iCas9-MOLM-13, 50 nM JQ1 24 h vs DMSO

Compound | fold affinity drop against the wild type [1] [fold] | sensitivity to JQ1 on depletion of ENL or other SEC components (MOLM-13 cells) | JQ1 sensitivity on ENL silencing (leukaemia cell lines) | JQ1 sensitivity on ENL silencing, U2OS (U2OS cells) | JQ1 sensitivity on ENL silencing, HeLa (HeLa cells) | JQ1-induced transcriptional changes on ENL depletion, including MYC (iCas9-MOLM-13 cells)
H3_(17–28)K27ac peptide (from UniProt P68431 18-29) | 2.3 | – | – | – | – | –
Cc1sc2c(c1C)C(c1ccc(Cl)cc1)=N[C@@H](CC(=O)OC(C)(C)C)c1nnc(C)n1-2 [JQ1] | – | sensitized MOLM-13 cells | Increased JQ1 sensitivity | not in HeLa or U2OS cells | not in HeLa | markedly enhanced JQ1-induced transcriptional changes
